Laboratory results as given in ChEMBL document CHEMBL1126138, “Preparation and opioid activity of analogues of the analgesic dipeptide 2,6-dimethyl-L-tyrosyl-N-(3-phenylpropyl)-D-alaninamide” (J Med Chem, 1992).

Key:
[1] = target: Delta-type opioid receptor (Rattus norvegicus) (UniProt P33533); test: Ratio of IC50 of opioid receptor delta to IC50 opioid receptor mu
[2] = target: Kappa-type opioid receptor (Rattus norvegicus) (UniProt P34975); test: Ratio of IC50 of opioid receptor kappa to IC50 opioid receptor mu
[3] = target: Delta-type opioid receptor (Rattus norvegicus, UniProt P33533); test: Binding ability towards opioid receptor delta expressed in homogenates of rat brain.; type: tissue-based
[4] = target: Mu-type opioid receptor (Rattus norvegicus, UniProt P33535); test: Binding ability towards opioid receptor mu expressed in homogenates of rat brain.; type: tissue-based
[5] = system: Mus musculus; test: Number of mice of those tested in which 10 mg/kg compound inhibited writhing; type: functional
Procedure, shortened: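 Mouse writhing test with a single 10 mg/kg dose of compound. The value is the count of mice whose writhing was inhibited, out of the number tested.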

[6] = target: Delta-type opioid receptor (Rattus norvegicus) (UniProt P33533); test: Binding ability towards opioid receptor delta expressed in homogenates of rat brain at 100 nM concentration; type: tissue-based
Procedure, shortened: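 Rat brain homogenate, δ opioid binding site. Test compound at 100 nM. The value is the maximum percent displacement at that concentration.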

[7] = species on record: Mus musculus; test: Analgesic activity evaluated in mice by writhing test (confidence limit); type: functional

Chain of Delta-type opioid receptor (Rattus norvegicus) (P33533 whole entry): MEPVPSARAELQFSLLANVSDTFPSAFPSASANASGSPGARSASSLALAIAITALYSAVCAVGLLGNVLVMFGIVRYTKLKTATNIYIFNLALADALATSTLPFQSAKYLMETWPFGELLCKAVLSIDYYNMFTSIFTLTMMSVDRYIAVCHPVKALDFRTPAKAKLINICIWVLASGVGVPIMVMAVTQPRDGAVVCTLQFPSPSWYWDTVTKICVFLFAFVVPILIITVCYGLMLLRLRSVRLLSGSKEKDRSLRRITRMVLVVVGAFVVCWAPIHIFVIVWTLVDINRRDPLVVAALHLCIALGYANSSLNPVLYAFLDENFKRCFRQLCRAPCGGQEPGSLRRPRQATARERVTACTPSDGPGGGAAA
Chain of Delta-type opioid receptor (P33533 whole entry): as above
Chain of Mu-type opioid receptor (P33535 whole entry): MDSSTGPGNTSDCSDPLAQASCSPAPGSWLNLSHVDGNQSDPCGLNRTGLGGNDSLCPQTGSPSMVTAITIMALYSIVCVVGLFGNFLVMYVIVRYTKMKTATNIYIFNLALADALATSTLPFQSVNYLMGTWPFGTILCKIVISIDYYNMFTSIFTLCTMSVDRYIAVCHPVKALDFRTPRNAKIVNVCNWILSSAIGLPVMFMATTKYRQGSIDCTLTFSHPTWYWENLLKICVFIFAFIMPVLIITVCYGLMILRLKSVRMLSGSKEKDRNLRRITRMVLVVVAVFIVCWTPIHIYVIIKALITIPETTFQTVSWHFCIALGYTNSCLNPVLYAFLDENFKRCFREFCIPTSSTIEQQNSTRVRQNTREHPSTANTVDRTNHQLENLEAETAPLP
Chain of Kappa-type opioid receptor (Rattus norvegicus) (P34975 whole entry): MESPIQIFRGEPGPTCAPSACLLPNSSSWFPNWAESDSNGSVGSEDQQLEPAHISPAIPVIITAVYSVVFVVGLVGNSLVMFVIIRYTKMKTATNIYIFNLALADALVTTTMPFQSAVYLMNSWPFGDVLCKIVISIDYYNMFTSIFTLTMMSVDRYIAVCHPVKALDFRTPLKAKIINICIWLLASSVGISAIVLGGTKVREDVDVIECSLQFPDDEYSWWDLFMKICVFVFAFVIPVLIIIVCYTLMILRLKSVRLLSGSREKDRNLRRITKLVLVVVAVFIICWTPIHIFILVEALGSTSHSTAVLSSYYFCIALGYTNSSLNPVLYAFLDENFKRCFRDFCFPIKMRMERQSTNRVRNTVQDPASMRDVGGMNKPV

Structure (SMILES)	Ratio [1]	Ratio [2]	IC50 [3] [nM]	IC50 [4] [nM]	No. of mice [5]	Displacement [6] [%]	ED50 [7] [mg/kg]
Cc1cc(O)cc(C)c1C[C@H](N)C(=O)N[C@H](C)CNCCCc1ccccc1	354	2540	46	0.13	4	–	–
Cc1cc(O)cc(C)c1C[C@H](N)C(=O)N1CCCCC1CNCCCc1ccccc1 (some centres not stated)	269	222	12.1	0.045	3	–	–
Cc1cc(O)cc(C)c1C[C@H](N)C(=O)N[C@H](C)COCCCc1ccccc1	42	2600	21	–	3	–	–
Cc1cc(O)cc(C)c1C[C@H](N)C(=O)NC(C)/C(F)=C/CCCc1ccccc1 (some centres not stated)	–	1160	–	6.9	–	47.3	2.1
Cc1cc(O)cc(C)c1C[C@H](N)C(=O)N[C@H](C)C(=O)NCCCc1ccccc1	30.6	2920	3.98	0.13	–	–	0.52
Cc1cc(O)cc(C)c1C[C@H](N)C(=O)N1CCCCC1COCCCc1ccccc1 (some centres not stated)	67.9	173	110	1.62	–	–	2.1
Cc1cc(O)cc(C)c1C[C@H](N)C(=O)N[C@@H](COCCCc1ccccc1)COC(C)(C)C	10.3	282	340	33	–	–	1.7
Cc1cc(O)cc(C)c1C[C@H](N)C(=O)NC(C)/C=C/CCCc1ccccc1 (some centres not stated)	–	1100	–	5.4	–	39.3	2.1
Cc1cc(O)cc(C)c1C[C@H](N)C(=O)N[C@H](CO)COCCCc1ccccc1	139	3530	233	1.67	–	–	2.1
